Common to all, as to type: functional, cell-based
In one experiment the test system is HCT-15. The experiment in a line: Cytotoxicity against human HCT15 cells. The procedure, abridged:
(§1)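 Human cancer cell lines (HCT-15 colon, MCF-7 breast, U-251 central nervous system, PC-3 prostate, K562 leukemia) tested over a dose range using the National Cancer Institute cytotoxicity screening protocol.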

In a further experiment the test system is MCF7. The experiment in a line: Cytotoxicity against human MCF7 cells. The procedure, abridged: as §1
The test system of the next experiment is U-251. Briefly: Cytotoxicity against human U251 cells. The procedure, abridged: as §1
Another experiment has as its system PC-3. Briefly: Cytotoxicity against human PC3 cells. Put shortly:
as §1

For a further experiment, the system named is K562. The experiment in a line: Cytotoxicity against human K562 cells. Put shortly: as §1

Active and inactive are the calls of the source. No cut-off for these calls is given here.

Take `C/C=C(/C)C(=O)O[C@H]1C[C@H]2O[C@]23Cc2occ(C)c2C[C@]3(C)[C@H]1C`: the outcome in the experiment on HCT-15, in the experiment with MCF7, in the experiment on U-251, in the experiment with PC-3 and with K562 was inactive.
In the case of `C/C=C(/C)C(=O)O[C@H]1C[C@@H](OC(=O)/C(C)=C/C)C2=CC(=O)C(=C(C)C)C[C@]2(C)[C@H]1C`, the IC50 (in general, the concentration that inhibits the measured activity by half) was 12.8 µM in the experiment on HCT-15; 21 µM with MCF7; 17.6 µM in the experiment with U-251; 10.7 µM with PC-3; 51.1 µM with K562.
On to `C/C=C(/C)C(=O)O[C@H]1C[C@@H](O)C2=CC(=O)C(C(C)(C)O)=C[C@]2(C)[C@H]1C`, for which the outcome in the experiment with HCT-15, in the experiment on MCF7, with U-251, in the experiment with PC-3 and with K562 was inactive.
On to `COc1cccc2c1C(=O)c1c(O)c3c(c(O)c1C2=O)C[C@@](O)(C(=O)CO)C[C@@H]3O[C@H]1C[C@H](N)[C@H](O)[C@H](C)O1` [DOXORUBICIN], for which inhibition with PC-3 was half-maximal at 0.32 µM (IC50).
As to `C/C=C(/C)C(=O)O[C@H]1C[C@@H](O)C2=CC(=O)C(C(C)(C)OO)=C[C@]2(C)[C@H]1C`, the IC50 was more than 100 µM with HCT-15; more than 100 µM in the experiment on MCF7; 33.7 µM with U-251; 16.5 µM in the experiment on PC-3; 46.3 µM with K562.
Regarding `C/C=C(/C)C(=O)O[C@H]1C[C@@H](O)C2=CC(=O)C(=C(C)C)C[C@]2(C)[C@H]1C`, the IC50 was more than 100 µM in the experiment on HCT-15; more than 100 µM in the experiment on MCF7; 24.1 µM with U-251; 33.2 µM with PC-3; more than 100 µM with K562.
Consider `C=C1C[C@@H](OC(C)=O)[C@@H](C(C)C)[C@@H]2[C@@H](C(C)=O)[C@@H](OC(=O)/C(C)=C\C)C[C@@H]12`, for which the 50% inhibitory concentration (IC50) with HCT-15 was determined as 43.6 µM; with MCF7 it was 33.9 µM; in the experiment on U-251, 13 µM; in the experiment on PC-3, 78.7 µM; with K562, 13 µM.

(Values after ChEMBL document CHEMBL1148147, “New oplopane and eremophilane derivatives from Robinsonecio gerberifolius” (J Nat Prod, 2003).)
